Experimental data reported in ChEMBL document CHEMBL1125431, “2-substituted 3-(aminooxy)propanamines as inhibitors of ornithine decarboxylase: synthesis and biological activity” (J Med Chem, 1992).

Legend:
T-24 [1] = assay: Inhibitory activity against Human T24 bladder carcinoma cells; assay type: functional, cell-based
Ornithine decarboxylase = target: T1, Ornithine decarboxylase (Rattus norvegicus, UniProt P09057); assay: Inhibitory activity against Rat liver ornithine decarboxylase (ODC)
T1 sequence (P09057 whole entry): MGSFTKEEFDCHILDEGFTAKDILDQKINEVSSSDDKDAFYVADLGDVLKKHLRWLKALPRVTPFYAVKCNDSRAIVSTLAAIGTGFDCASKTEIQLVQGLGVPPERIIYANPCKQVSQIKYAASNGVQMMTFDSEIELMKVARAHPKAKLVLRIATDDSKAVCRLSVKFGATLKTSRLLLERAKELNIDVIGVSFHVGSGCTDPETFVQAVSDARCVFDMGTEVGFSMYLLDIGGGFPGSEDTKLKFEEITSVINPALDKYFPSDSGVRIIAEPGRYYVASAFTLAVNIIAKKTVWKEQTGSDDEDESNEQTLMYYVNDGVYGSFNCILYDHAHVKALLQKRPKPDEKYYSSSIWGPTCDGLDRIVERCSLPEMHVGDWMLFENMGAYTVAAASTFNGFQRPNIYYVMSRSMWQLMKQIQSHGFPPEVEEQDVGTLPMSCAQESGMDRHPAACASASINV
In short: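 Partially purified rat liver ODC. Reaction at 37 °C for up to 1 h in 100 mM Tris-HCl pH 7 with 4 mM EDTA, 4 mM DTT, 0.4 mM pyridoxal phosphate and 0.21 mM L-ornithine spiked with L-[1-¹⁴C]ornithine. Inhibitor, in 10 mM Tris pH 7, added with substrate. Released ¹⁴CO₂ trapped on alkali filter; acid stop; scintillation counting. IC50 by linear regression of log concentration versus % activity (95–5% range).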

T-24 [2] = assay: The compound was tested for anti proliferative activity against Human T24 bladder carcinoma cells; assay type: functional, cell-based

| SMILES | IC50 (T-24 [1]) | IC50 (Ornithine decarboxylase) | IC50 (T-24 [2]) |
| --- | --- | --- | --- |
| NCC(F)CNN (configuration not stated) | 163 µM | 3.3 µM | – |
| CS(=O)(=O)OC(CN)CON (configuration not stated) | 111 µM | 1.1 µM | – |
| C=CCNCC(O)CON (configuration not stated) | – | 21 µM | > 230 µM |
| Cc1ncc(COP(=O)(O)O)c(/C=N/OCC(F)CN)c1O (configuration not stated) | – | 5.2 µM | 0.6 µM |
| NCC(Cl)CON (configuration not stated) | 6.3 µM | 0.093 µM | – |
| Cc1ncc(COP(=O)(O)O)c(/C=N/OCC(O)CN)c1O (configuration not stated) | – | 24 µM | > 112 µM |
| NCCCON | 8.34 µM | 0.035 µM | – |
| NCC(F)CON (configuration not stated) | 2.38 µM | 0.014 µM | – |

Second part, led by results:

| IC50 (T-24 [1]) | IC50 (Ornithine decarboxylase) | SMILES | IC50 (T-24 [2]) |
| --- | --- | --- | --- |
| 181 µM | 670 µM | NOCC(O)CON | – |
| – | 66 µM | CC(C)NCC(O)CON (configuration not stated) | > 45.2 µM |
| 24.4 µM | 0.039 µM | NCC(O)CON (configuration not stated) | – |
| > 33.3 µM | 1.9 µM | CNCC(O)CON (configuration not stated) | – |
| 16.3 µM | 0.033 µM | NC[C@H](O)CON | – |
| > 36.6 µM | > 50 µM | CN(C)CC(O)CON (configuration not stated) | – |
| 20.5 µM | 0.049 µM | NC[C@@H](O)CON | – |
| > 230 µM | 8.4 µM | C#CCNCC(O)CON (configuration not stated) | – |
